By IC50 is commonly meant the concentration needed to halve the response being measured. The low end stands for inhibition by little substance, the high end for a need for much substance. As usually defined, the Ki is a measure of affinity in units of concentration, obtained from inhibition or displacement.

The text below walks through data of ChEMBL document CHEMBL2384915, “Design, synthesis and biological evaluation of novel 3,4,5-trisubstituted aminothiophenes as inhibitors of p53-MDM2 interaction. Part 2” (Bioorg Med Chem, 2013).

Where only a bound is given, the exact number is not on record here.

Test [1] has as its system A549. The test is described as follows: Cytotoxicity against human A549 cells expressing wild type p53 after 72 hrs by SRB assay. Type of test: functional, cell-based. The conditions noted are these: A549, 72 h. The method, boiled down: (§1)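 Seeded cells cultured overnight, then exposed to serial compound concentrations for 72 h. Fixed with 10% (w/v) TCA at 4 °C for 1 h, stained 30 min with 0.4% SRB in 1% acetic acid, washed with 1% acetic acid, and bound dye extracted with unbuffered Tris base. Absorbance read at 515 nm; inhibition computed versus untreated controls. IC50 derived by Logit method, mean of at least two independent tests.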
In general terms: Sulforhodamine B stains cellular protein and so reports cell mass.

The subject of test [2] is PC-3. The test can be described thus: Cytotoxicity against human p53 deficient PC3 cells after 72 hrs by SRB assay. Type of test: functional, cell-based. The following applies: PC-3, 72 h. The method, boiled down: as §1
The target of test [3] is Tumour suppressor p53/oncoprotein Mdm2 (Homo sapiens, UniProt Q00987). The test can be described thus: (§2) Inhibition of p53/MDM2 (1 to 118) (unknown origin) interaction after 1 hr by fluorescence polarization assay. Type of test: protein assay.
Test [4] concerns A549. The test is described as follows: Selectivity ratio of IC50 for human p53 deficient PC3 cells to IC50 for human A549 cells expressing wild type p53. Type of test: functional.
Test [5] deals with Tumour suppressor p53/oncoprotein Mdm2 (Homo sapiens, UniProt P04637+Q00987). Described as §2. Type of test: protein assay.
Tumour suppressor p53/oncoprotein Mdm2 (Homo sapiens, UniProt P04637+Q00987), sequence (P04637 whole entry): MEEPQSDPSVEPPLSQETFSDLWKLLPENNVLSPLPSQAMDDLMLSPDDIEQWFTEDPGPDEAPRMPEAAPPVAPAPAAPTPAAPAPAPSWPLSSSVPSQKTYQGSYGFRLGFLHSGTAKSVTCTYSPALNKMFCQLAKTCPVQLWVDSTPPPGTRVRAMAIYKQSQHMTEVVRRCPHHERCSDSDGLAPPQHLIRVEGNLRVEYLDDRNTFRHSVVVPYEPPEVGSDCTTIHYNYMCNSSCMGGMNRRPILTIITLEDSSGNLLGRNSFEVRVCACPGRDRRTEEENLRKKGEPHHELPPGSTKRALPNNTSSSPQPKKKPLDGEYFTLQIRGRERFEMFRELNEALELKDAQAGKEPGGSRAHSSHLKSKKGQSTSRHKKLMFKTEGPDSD
Tumour suppressor p53/oncoprotein Mdm2 (Homo sapiens, UniProt P04637+Q00987), sequence (Q00987 whole entry): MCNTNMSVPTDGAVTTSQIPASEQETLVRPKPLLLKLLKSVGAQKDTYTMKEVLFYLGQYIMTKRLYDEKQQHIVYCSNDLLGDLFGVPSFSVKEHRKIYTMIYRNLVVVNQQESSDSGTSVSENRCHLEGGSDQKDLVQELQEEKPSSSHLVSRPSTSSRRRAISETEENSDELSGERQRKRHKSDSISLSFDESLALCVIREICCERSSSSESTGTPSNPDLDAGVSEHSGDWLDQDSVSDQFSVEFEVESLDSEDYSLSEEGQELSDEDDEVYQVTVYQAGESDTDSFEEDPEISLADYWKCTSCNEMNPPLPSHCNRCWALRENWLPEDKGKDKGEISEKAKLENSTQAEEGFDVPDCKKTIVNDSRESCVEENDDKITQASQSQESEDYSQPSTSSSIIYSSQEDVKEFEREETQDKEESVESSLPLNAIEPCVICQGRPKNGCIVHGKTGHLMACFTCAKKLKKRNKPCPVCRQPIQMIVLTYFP

Tumour suppressor p53/oncoprotein Mdm2 (Homo sapiens, UniProt Q00987), sequence (P04637 whole entry): as the sequence (P04637 whole entry) above
Tumour suppressor p53/oncoprotein Mdm2 (Homo sapiens, UniProt Q00987), sequence (Q00987 whole entry): as the sequence (Q00987 whole entry) above

For `COC(=O)c1c(N)sc(-c2ccc(Cl)cc2)c1-c1ccc(Cl)cc1`, the IC50 in test [1] was determined as 5.04 µM; in test [2], 2.78 µM.

Turning to `Nc1sc(-c2ccc(Cl)cc2)c(-c2ccc(Cl)cc2)c1C(=O)NC1CC1`, the figures for the half-maximal inhibitory concentration (IC50) in test [1] and in test [2] were 1.95 µM and 3.68 µM, respectively.

As to `Nc1sc(-c2ccc(Cl)cc2)c(-c2ccc(Cl)cc2)c1C(=O)NC1CCCCC1`, the results for the IC50 in test [1] and in test [2] were 2.41 µM and 7.3 µM, respectively.

As to `Nc1sc(-c2ccc(Cl)cc2)c(-c2ccc(Cl)cc2)c1C(=O)N1CCCC1`, the IC50 in test [1] stood at 0.89 µM; in test [2], 6.22 µM.

For `Nc1sc(-c2ccccc2)c(-c2ccc(Cl)cc2)c1C(=O)NCc1ccccc1`, the values for the IC50 in test [1] and in test [2] were 8.51 µM and 22.8 µM, respectively. The same molecule showed a Ki in test [3] of 1.14 µM.

As to `Nc1sc(-c2ccc(F)cc2)c(-c2ccc(Cl)cc2)c1C(=O)NC1CC1`, the “Ratio IC50” value in test [4] is reported as greater than 5. The results for the IC50 in test [1] and in test [2] were 3 µM and 27.9 µM, respectively. In test [3], this molecule yielded a Ki of 0.34 µM.

As to `Nc1sc(-c2ccc(F)cc2)c(-c2ccc(Cl)cc2)c1C(=O)N1CCCC1`, the IC50 was 18.8 µM in test [1] and 20.4 µM in test [2]. Moreover, the affinity in test [3] corresponds to a Ki of 1.22 µM.

With `Nc1sc(-c2ccc(F)cc2)c(-c2ccc(Cl)cc2)c1C(=O)N1CCOCC1`, the results for the IC50 in test [1] and in test [2] were 12.7 µM and 25.1 µM, respectively. In test [3], this molecule showed a Ki of 0.22 µM.

Turning to `Nc1sc(-c2ccc(F)cc2)c(-c2ccc(Cl)cc2)c1C(=O)NCc1ccccc1`, the IC50 in test [1] was 9.95 µM; in test [2] it was 25.8 µM. In test [3], the affinity, expressed as Ki, was 0.6 µM.

Consider `Nc1sc(-c2ccc(Br)cc2)c(-c2ccc(Cl)cc2)c1C(=O)NC1CC1`, for which the concentration for half-maximal inhibition (IC50) in test [1] is greater than 50 µM; in test [2], 37.3 µM. Further, the Ki in test [3] came to 2.18 µM.

With `Nc1sc(-c2ccc(Br)cc2)c(-c2ccc(Cl)cc2)c1C(=O)NC1CCCCC1`, the IC50 in test [1] is 9.59 µM; in test [2] it was 28.4 µM. This molecule also came in with a Ki in test [3] of 1.06 µM.

Take `Nc1sc(-c2ccc(Br)cc2)c(-c2ccc(Cl)cc2)c1C(=O)N1CCCC1`: the “Ratio IC50” value in test [4] was greater than 5. Also, the IC50 worked out at 7.46 µM in test [1] and 37.5 µM in test [2]. The same molecule had an inhibitory constant (Ki) in test [3] of 0.75 µM.

As for `Nc1sc(-c2ccc(Br)cc2)c(-c2ccc(Cl)cc2)c1C(=O)N1CCOCC1`, in test [4], the “Ratio IC50” value is greater than 5. Further, the 50% inhibitory concentration (IC50) was 7.49 µM in test [1] and greater than 50 µM in test [2]. In test [3], this molecule had a Ki of 1.48 µM.

For `Nc1sc(-c2ccc(Br)cc2)c(-c2ccc(Cl)cc2)c1C(=O)NCc1ccccc1`, the figures for the IC50 in test [1] and in test [2] were 18.7 µM and greater than 50 µM, respectively. In test [3], this molecule yielded an inhibition constant (Ki) of 0.76 µM.

Consider `Nc1sc(-c2ccc([N+](=O)[O-])cc2)c(-c2ccc(Cl)cc2)c1C(=O)NC1CC1`, for which the Ki entry in test [5] is on record as “Not Active”.

As to `Nc1sc(-c2ccc([N+](=O)[O-])cc2)c(-c2ccc(Cl)cc2)c1C(=O)NC1CCCCC1`, the half-inhibitory concentration (IC50) was found to be 15 µM in test [1] and 25.9 µM in test [2]. For the same molecule, in test [5], the inhibition constant Ki result was “Not Active”.

For the molecule `Nc1sc(-c2ccc([N+](=O)[O-])cc2)c(-c2ccc(Cl)cc2)c1C(=O)N1CCCC1`, the half-inhibitory concentration (IC50) in test [1] was 10.7 µM; in test [2] it was 42.6 µM. Besides, the inhibition constant (Ki) result in test [5] is listed as “Not Active”.

Consider `Nc1sc(-c2ccc([N+](=O)[O-])cc2)c(-c2ccc(Cl)cc2)c1C(=O)N1CCCCC1`, for which, in test [5], the Ki result is reported as “Not Active”.

Regarding `Nc1sc(-c2ccc([N+](=O)[O-])cc2)c(-c2ccc(Cl)cc2)c1C(=O)N1CCOCC1`, the IC50 in test [1] is 16.7 µM; in test [2], greater than 50 µM. Also, the inhibitory constant (Ki) entry in test [5] was “Not Active”.

For `Nc1sc(-c2ccc(Cl)cc2)c(-c2ccc(Cl)cc2)c1C(=S)NC1CC1`, the 50% inhibitory concentration (IC50) in test [1] worked out at 8.28 µM; in test [2], 22.1 µM. The same molecule had an inhibition constant (Ki) in test [3] of 0.086 µM.

`Nc1sc(-c2ccc(Cl)cc2)c(-c2ccc(Cl)cc2)c1C(=S)NC1CCCC1`: the concentration for half-maximal inhibition (IC50) in test [1] was determined as 22.1 µM; in test [2], 29 µM. For the same molecule, the Ki in test [3] came out at 0.17 µM.

For the molecule `Nc1sc(-c2ccc(Cl)cc2)c(-c2ccc(Cl)cc2)c1C(=S)NC1CCCCC1`, the values for the concentration for half-maximal inhibition (IC50) in test [1] and in test [2] were 7.41 µM and 27.7 µM, respectively. For the same molecule, the inhibition constant Ki in test [3] was 0.32 µM.

As for `CC(C)(C)NC(=S)c1c(N)sc(-c2ccc(Cl)cc2)c1-c1ccc(Cl)cc1`, the IC50 in test [1] was greater than 50 µM; in test [2], 34 µM. This molecule registered an inhibitory constant (Ki) in test [3] of 0.58 µM.

For the molecule `CCOC(=O)c1c(N)[nH]c(-c2ccc(Cl)cc2)c1-c1ccc(Cl)cc1`, the “Ratio IC50” value in test [4] is recorded as greater than 5. For the same molecule, the figures for the half-maximal inhibitory concentration (IC50) in test [1] and in test [2] were 2.53 µM and 16.1 µM, respectively. In test [3], this molecule gave a Ki of 1.24 µM.

In the case of `Nc1[nH]c(-c2ccc(Cl)cc2)c(-c2ccc(Cl)cc2)c1C(=O)NC1CC1`, the values for the IC50 in test [1] and in test [2] were 4.62 µM and 19.3 µM, respectively. For the same molecule, the affinity in test [3], expressed as Ki, was 0.53 µM.

Turning to `O=C1CC(c2ccccc2)c2c(sc(-c3ccc(Cl)cc3)c2-c2ccc(Cl)cc2)N1` (stereo unspecified), the IC50 was 17.2 µM in test [1] and greater than 50 µM in test [2].

As for `O=C1CC(c2cccs2)c2c(sc(-c3ccc(Cl)cc3)c2-c2ccc(Cl)cc2)N1` (stereo unspecified), the IC50 in test [1] was 20.2 µM; in test [2] it was greater than 50 µM.

As for `O=C1CC(c2ccco2)c2c(sc(-c3ccc(Cl)cc3)c2-c2ccc(Cl)cc2)N1` (stereo unspecified), the IC50 is 25.4 µM in test [1] and greater than 50 µM in test [2].

As for `Clc1ccc(-c2sc3ncnc(NC4CC4)c3c2-c2ccc(Cl)cc2)cc1`, the figures for the concentration for half-maximal inhibition (IC50) in test [1] and in test [2] were 42.8 µM and greater than 50 µM, respectively.

Turning to `Clc1ccc(-c2sc3ncnc(NC4CCCCC4)c3c2-c2ccc(Cl)cc2)cc1`, the concentration for half-maximal inhibition (IC50) in test [1] and in test [2] was greater than 50 µM throughout.

Turning to `Clc1ccc(-c2sc3ncnc(N4CCCCC4)c3c2-c2ccc(Cl)cc2)cc1`, the IC50 in test [1] and in test [2] was greater than 50 µM each time.

Consider `Clc1ccc(-c2sc3ncnc(N4CCOCC4)c3c2-c2ccc(Cl)cc2)cc1`, for which the 50% inhibitory concentration (IC50) in test [1] and in test [2] was greater than 50 µM each time.

`Nc1sc(-c2ccccc2)c(-c2ccc(Cl)cc2)c1C(=O)NC1CC1`: the IC50 in test [1] was 4.3 µM; in test [2] it was 17.1 µM. The same molecule yielded a Ki in test [3] of 0.63 µM.

As to `Nc1sc(-c2ccccc2)c(-c2ccc(Cl)cc2)c1C(=O)N1CCCC1`, the IC50 in test [1] came to 5.8 µM; in test [2] it was 22.2 µM. This molecule also yielded a Ki in test [3] of 1.96 µM.

As for `Nc1sc(-c2ccccc2)c(-c2ccc(Cl)cc2)c1C(=O)N1CCOCC1`, the figures for the IC50 in test [1] and in test [2] were 14.2 µM and 29.3 µM, respectively. The Ki in test [3] was 0.28 µM.

Regarding `COc1ccc(C2=N[C@@H](c3ccc(Cl)cc3)[C@@H](c3ccc(Cl)cc3)N2C(=O)N2CCNC(=O)C2)c(OC(C)C)c1` [NUTLIN-3], the IC50 in test [1] came to 4.62 µM; in test [2], 20 µM.
